Bioassay records deposited in PubChem by Broad Institute.
KDM4C inh = KDM4C (human) demethylase inhibition. GST-KDM4C 2-372, H3K9me3 peptide, LANCE TR-FRET. inhibition, % at 12.5 µM. 0.15% of 96,000 active;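 active means mean replicate inhibition above about 25%, with at least 55% of replicates also reaching it, limit read from the data, passing the limit was not always enough; inconclusive means only one of those two conditions met; inactive means neither condition met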
Target sequence (Q9H3R0 2-372 limits assumed): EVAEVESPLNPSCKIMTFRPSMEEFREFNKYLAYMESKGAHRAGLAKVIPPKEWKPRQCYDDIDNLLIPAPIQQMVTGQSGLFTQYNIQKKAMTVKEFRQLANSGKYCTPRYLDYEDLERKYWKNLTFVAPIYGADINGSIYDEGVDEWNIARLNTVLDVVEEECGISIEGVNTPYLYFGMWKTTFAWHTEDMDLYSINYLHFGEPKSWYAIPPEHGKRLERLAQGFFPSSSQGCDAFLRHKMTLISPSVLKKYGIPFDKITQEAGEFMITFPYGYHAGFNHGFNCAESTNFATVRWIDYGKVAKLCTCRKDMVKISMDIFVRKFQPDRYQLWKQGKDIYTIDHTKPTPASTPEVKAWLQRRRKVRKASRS
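Material: GST-tagged GASC-1 (JMJD2C) catalytic fragment, aa 2-372. Input: enzyme final amount 10 nM. Medium: HEPES buffer, pH 7.5, plus ascorbate. Reagent: H3K9me3 peptide substrate, Fe(II), 2-oxoglutarate. Doses: single dose. Times: reaction 30 min RT, detection step 1 h RT. Measured by: LANCE TR-FRET. Evaluation: Fall in 671/618 emission ratio as inhibition.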
IDH1 mut inh = inhibitors of human IDH1 R132H. AID 624101. IDH1 R132H reductase, diaphorase/resazurin fluorescence, 60 min. 0.18% of 70,000 active. inhibition, % at 10 µM; in the data active means inhibition above about 34%; inconclusive means no clear call, values can overlap the other calls; inactive means below about 11%;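 further: 0% = DMSO and 100% = no enzyme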
Numbers without * were called inactive; ? = inconclusive; . = no result given. In the library only some 0.19% were active in any assay of this set; here they are far more common.

SMILES | KDM4C inh | IDH1 mut inh
CN(C)c1ccc2c(c1)[C@@H]1C[C@@H](CC(=O)NCc3ccc(-c4ccccc4)cc3)O[C@@H](CO)[C@@H]1O2 | 0.3 | .
CCCC#Cc1ccc2c(c1)O[C@H](CN(C)C)[C@@H](C)CN([C@@H](C)CO)S2(=O)=O | 0.1 | -0.7
Cc1cnn(CCCNC(=O)c2cc(-c3cccnc3)nc3ccc(Cl)cc23)c1 | . | 0.2
C[C@@H]1CN([C@@H](C)CO)C(=O)Cc2cc(NC(=O)Cn3cnnn3)ccc2O[C@H]1CN(C)Cc1ccc(C(F)(F)F)cc1 | ? | 73.7*
COc1ccccc1-c1ccc2c(c1)O[C@@H](CN(C)C(=O)c1ccncc1)[C@H](C)CN([C@@H](C)CO)S2(=O)=O | 32.0* | 36.1*
CCn1c(SCc2nc3ccccc3[nH]2)nc2sc(C)c(C)c2c1=O | . | -0.4
CN(C)c1ccc2c(c1)[C@@H]1C[C@H](CC(=O)NCc3ccc(-c4ccccc4)cc3)O[C@@H](CO)[C@@H]1O2 | 6.1 | -4.8
COC(=O)C1=CO[C@@H](O[C@@H]2O[C@H](CO)[C@@H](O)[C@H](O)[C@H]2O)[C@H]2[C@@H]1[C@H](OC(=O)/C=C\c1ccc(O)cc1)C[C@]2(C)OC(C)=O | . | -0.3
C[C@@H]1CN([C@@H](C)CO)S(=O)(=O)c2ccc(C#Cc3ccncc3)cc2O[C@H]1CN(C)S(=O)(=O)c1ccccc1 | -6.5 | 0.0
COc1ccccc1-c1ccc2c(c1)O[C@@H](CN(C)C(=O)c1ccncc1)[C@@H](C)CN([C@H](C)CO)S2(=O)=O | -0.2 | -3.6
O=C(Cn1cnc2sc(-c3ccccc3)cc2c1=O)Nc1ccccc1 | . | 2.3
C[C@H](CO)N1C[C@H](C)[C@@H](CN(C)S(=O)(=O)c2cn(C)cn2)Oc2ccc(NC(=O)CCC(F)(F)F)cc2CC1=O | 25.7* | 9.7
C[C@@H]1CN([C@@H](C)CO)C(=O)Cc2cc(NC(=O)Cn3cnnn3)ccc2O[C@@H]1CN(C)Cc1ccc(C(F)(F)F)cc1 | 10.8 | -1.8
C[C@H]1CN([C@@H](C)CO)S(=O)(=O)c2ccc(-c3cncnc3)cc2O[C@@H]1CN(C)C(=O)C1CCCCC1 | 35.1* | .
CCCC#Cc1ccc2c(c1)O[C@@H](CN(C)Cc1cncnc1)[C@@H](C)CN([C@H](C)CO)S2(=O)=O | 18.0 | 1.0
C[C@H](CO)N1C[C@H](C)[C@H](CN(C)C(=O)C2CCCCC2)Oc2cc(-c3cncnc3)ccc2S1(=O)=O | -0.4 | .
CN(C)c1ccc2c(c1)[C@H]1C[C@@H](CC(=O)NCc3ccccn3)O[C@@H](CO)[C@H]1O2 | 13.5 | -2.6
CCCC#Cc1ccc2c(c1)O[C@@H](CN(C)C)[C@@H](C)CN([C@H](C)CO)S2(=O)=O | 53.2* | 58.7*
C=CCSc1nccc(-c2sc3ccc(Cl)cc3c2C)n1 | . | -1.6
Cc1ccc(C(=O)CSc2nnc(-c3cccc(F)c3)n2-c2ccccc2)c(C)c1 | . | -0.3
Cc1ccc(-c2ccc3c(c2)O[C@H](CN(C)Cc2ccncc2)[C@H](C)CN([C@H](C)CO)S3(=O)=O)cc1 | . | 52.2*
COc1cc(NC(=O)C(C)Oc2ccc(Cl)cc2Cl)ccc1NC(=O)c1cc2ccccc2o1 (stereo not drawn) | . | 0.3
Cc1ccc(-c2ccc3c(c2)O[C@@H](CN(C)Cc2ccncc2)[C@H](C)CN([C@@H](C)CO)S3(=O)=O)cc1 | 1.1 | -0.3
O=C(C[C@@H]1C[C@H]2c3cc(NC(=O)NC4CCCCC4)ccc3O[C@H]2[C@@H](CO)O1)NCc1ccccn1 | -2.0 | 0.1
CCOC(=O)c1c(CSc2cccc3cccnc23)nc2c3ccccc3ccn12 | . | -0.1
SMILES | KDM4C inh | IDH1 mut inh
C/C=C/c1ccc2c(c1)O[C@H](CN(C)CCC)[C@H](C)CN([C@H](C)CO)S2(=O)=O | 42.7* | 83.9*
CN(C)c1ccc2c(c1)[C@H]1C[C@H](CC(=O)NCc3ccccn3)O[C@H](CO)[C@H]1O2 | 34.0* | -3.5
O=C(Nc1sccc1C(=O)N1CCOCC1)c1cc2ccccc2oc1=O | . | 2.2
CN(C)c1ccc2c(c1)[C@H]1C[C@@H](CC(=O)NCc3ccccc3)O[C@@H](CO)[C@H]1O2 | 39.6* | -1.6
CN(C)c1ccc2c(c1)[C@H]1C[C@H](CC(=O)NCc3ccccc3)O[C@H](CO)[C@H]1O2 | 44.4* | -1.2
O=C(C[C@@H]1C[C@H]2c3cc(NC(=O)NC4CCCCC4)ccc3O[C@H]2[C@H](CO)O1)NCc1ccccn1 | 87.9* | 101.5*
Cc1nn(-c2ccccc2)cc1C1C=C(c2ccc(Cl)cc2)N=C2SCC(=O)N21 (stereo not drawn) | . | 1.3
C/C=C/c1ccc2c(c1)O[C@@H](CN(C)CCC)[C@@H](C)CN([C@@H](C)CO)S2(=O)=O | 0.4 | -3.4
C[C@@H]1CN([C@@H](C)CO)C(=O)Cc2cc(NC(=O)CCC(F)(F)F)ccc2O[C@@H]1CN(C)S(=O)(=O)c1cn(C)cn1 | 3.1 | 2.1
